{"source": "ChEMBL document CHEMBL3875149", "about": "“New piperidine-hydrazone derivatives: Synthesis, biological evaluations and molecular docking studies as AChE and BChE inhibitors” (Eur J Med Chem, 2016)", "key": {"[1]": {"test": "Antioxidant activity assessed as inhibition of beta carotene/ linoleic acid peroxidation after 120 mins by spectrophotometric analysis", "type": "functional", "in_short": "(§1)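 Spectrophotometric radical-scavenging or β-carotene bleaching test, with DMSO as negative control and BHT and α-tocopherol as positive controls. The value is reported as IC50 in µM.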"}, "[2]": {"test": "Antioxidant activity assessed as DPPH free radical scavenging activity after 2 hrs by spectrophotometric analysis", "type": "functional", "in_short": "as §1"}, "[3]": {"test": "Antioxidant activity assessed as ABTS radical scavenging activity by spectrophotometric analysis", "type": "functional", "in_short": "as §1"}, "[4]": {"test": "Antioxidant activity assessed as cupric reducing capacity after 1 hr by spectrophotometric analysis", "type": "functional"}, "Acetylcholinesterase": {"biological_target": "Acetylcholinesterase (Electrophorus electricus, UniProt O42275)", "sequence (O42275 whole entry)": "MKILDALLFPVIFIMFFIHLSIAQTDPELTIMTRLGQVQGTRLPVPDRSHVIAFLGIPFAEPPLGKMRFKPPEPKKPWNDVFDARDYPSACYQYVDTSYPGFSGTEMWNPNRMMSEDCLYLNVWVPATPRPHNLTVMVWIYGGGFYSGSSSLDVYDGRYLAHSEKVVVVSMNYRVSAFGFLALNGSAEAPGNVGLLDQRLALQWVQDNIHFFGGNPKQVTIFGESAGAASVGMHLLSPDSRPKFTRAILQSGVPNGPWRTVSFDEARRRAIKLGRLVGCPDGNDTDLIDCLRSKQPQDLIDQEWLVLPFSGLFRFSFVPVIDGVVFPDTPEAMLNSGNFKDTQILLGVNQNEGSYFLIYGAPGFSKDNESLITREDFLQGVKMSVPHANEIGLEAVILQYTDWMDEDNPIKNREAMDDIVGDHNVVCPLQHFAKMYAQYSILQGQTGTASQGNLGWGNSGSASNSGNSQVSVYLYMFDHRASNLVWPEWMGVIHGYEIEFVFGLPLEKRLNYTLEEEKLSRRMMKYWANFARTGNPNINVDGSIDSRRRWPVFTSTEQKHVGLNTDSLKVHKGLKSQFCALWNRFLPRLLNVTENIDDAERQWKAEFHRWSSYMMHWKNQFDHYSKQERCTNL", "test": "Inhibition of electric eel acetylcholinesterase using acetylthiocholine iodide as substrate by Ellman's method"}, "Cholinesterase": {"biological_target": "Cholinesterase (Equus caballus, UniProt P81908)", "sequence (P81908 whole entry)": "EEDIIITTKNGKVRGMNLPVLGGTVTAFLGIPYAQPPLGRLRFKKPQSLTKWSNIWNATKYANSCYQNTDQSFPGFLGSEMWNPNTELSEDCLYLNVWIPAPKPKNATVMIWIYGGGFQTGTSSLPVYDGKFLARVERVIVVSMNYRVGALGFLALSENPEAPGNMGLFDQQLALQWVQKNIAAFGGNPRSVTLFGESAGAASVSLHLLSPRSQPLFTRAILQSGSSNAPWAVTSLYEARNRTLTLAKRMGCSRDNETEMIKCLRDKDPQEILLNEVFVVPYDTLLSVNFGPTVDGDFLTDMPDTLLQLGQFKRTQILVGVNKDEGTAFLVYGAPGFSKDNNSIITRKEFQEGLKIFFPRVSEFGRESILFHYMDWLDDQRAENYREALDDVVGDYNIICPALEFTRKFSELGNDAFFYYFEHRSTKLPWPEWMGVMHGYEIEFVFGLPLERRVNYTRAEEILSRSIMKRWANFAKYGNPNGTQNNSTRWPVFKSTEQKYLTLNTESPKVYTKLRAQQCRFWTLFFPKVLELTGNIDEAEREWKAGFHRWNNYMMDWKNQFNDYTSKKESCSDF", "test": "Inhibition of horse serum butyrylcholinesterase by Ellman's method", "in_short": "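Spectrophotometric Ellman assay using horse serum BChE, run alongside a parallel electric eel AChE assay. Inhibition reported as IC50 in µM.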"}, "[5]": {"test": "Cytotoxicity against human A549 cells assessed as decrease in cell viability after 24 hrs by MTT assay", "type": "functional, cell-based", "conditions": "A549, 24 h", "in_short": "(§2)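 A549 cells were kept in RPMI and BJ fibroblasts in EMEM, each with 10% FBS and 1% penicillin/streptomycin at 37℃ and 5% CO2. MTT was added at 0.5 mg/mL final for 3 h, formazan was dissolved in DMSO and read at 540 nm. Survival is expressed as % of the 0.1% DMSO control, and IC50 was derived from it.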"}, "[6]": {"test": "Cytotoxicity against human BJ cells assessed as decrease in cell viability after 24 hrs by MTT assay", "type": "toxicity, cell-based", "in_short": "as §2"}}, "note": "pIC50: −log10 of the molar value.", "data": [{"smiles": "CCOC(=O)N1CCC(=NNC(=O)c2ccc(F)cc2)CC1", "values": [{"measurement": "pIC50", "setting": "[1]", "result": 4.18}, {"measurement": "pIC50", "setting": "[2]", "result": 4.13}, {"measurement": "pIC50", "setting": "[3]", "result": 4.41}, {"measurement": "A0.5", "setting": "[4]", "result": 4.16, "unit": "µM"}, {"measurement": "pIC50", "setting": "Acetylcholinesterase", "result": 3.89}, {"measurement": "pIC50", "setting": "Cholinesterase", "result": 3.95}, {"measurement": "pIC50", "setting": "[5]", "result": "< 3.40"}, {"measurement": "IC50 at 24 h", "setting": "[6]", "result": "> 400", "unit": "µM"}]}, {"smiles": "CCOC(=O)N1CCC(=NNC(=O)c2ccc(C)cc2)CC1", "values": [{"measurement": "pIC50", "setting": "[1]", "result": 4.28}, {"measurement": "pIC50", "setting": "[2]", "result": 4.12}, {"measurement": "pIC50", "setting": "[3]", "result": 4.55}, {"measurement": "A0.5", "setting": "[4]", "result": 11.1, "unit": "µM"}, {"measurement": "pIC50", "setting": "Acetylcholinesterase", "result": 4.02}, {"measurement": "pIC50", "setting": "Cholinesterase", "result": 4.11}, {"measurement": "pIC50", "setting": "[5]", "result": "< 3.40"}, {"measurement": "IC50 at 24 h", "setting": "[6]", "result": "> 400", "unit": "µM"}]}, {"smiles": "O=C(NN=C1CC(c2ccccc2)NC(c2ccccc2)C1)c1ccc(Cl)cc1", "note": "(configuration not stated)", "values": [{"measurement": "pIC50", "setting": "[1]", "result": 4.36}, {"measurement": "pIC50", "setting": "[2]", "result": 4.01}, {"measurement": "pIC50", "setting": "[3]", "result": 4.17}, {"measurement": "A0.5", "setting": "[4]", "result": 49.8, "unit": "µM"}, {"measurement": "pIC50", "setting": "Acetylcholinesterase", "result": 4.39}, {"measurement": "pIC50", "setting": "Cholinesterase", "result": 4.45}, {"measurement": "pIC50", "setting": "[5]", "result": "< 3.40"}, {"measurement": "IC50 at 24 h", "setting": "[6]", "result": "> 400", "unit": "µM"}]}, {"smiles": "O=[N+]([O-])c1ccc(NN=C2CC(c3ccccc3)NC(c3ccccc3)C2)c([N+](=O)[O-])c1", "note": "(configuration not stated)", "values": [{"measurement": "pIC50", "setting": "[1]", "result": 4.55}, {"measurement": "pIC50", "setting": "[2]", "result": 4.70}, {"measurement": "pIC50", "setting": "[3]", "result": 4.72}, {"measurement": "A0.5", "setting": "[4]", "result": 29.2, "unit": "µM"}, {"measurement": "pIC50", "setting": "[5]", "result": "< 3.40"}, {"measurement": "IC50 at 24 h", "setting": "[6]", "result": "> 400", "unit": "µM"}]}, {"smiles": "CCOC(=O)N1CCC(=NNC(=O)c2ccc(Cl)cc2)CC1", "values": [{"measurement": "pIC50", "setting": "[1]", "result": 4.14}, {"measurement": "pIC50", "setting": "[2]", "result": 4.23}, {"measurement": "pIC50", "setting": "[3]", "result": 4.19}, {"measurement": "A0.5", "setting": "[4]", "result": 23.5, "unit": "µM"}, {"measurement": "pIC50", "setting": "Acetylcholinesterase", "result": 4.09}, {"measurement": "pIC50", "setting": "Cholinesterase", "result": 4.16}, {"measurement": "pIC50", "setting": "[5]", "result": "< 3.40"}, {"measurement": "IC50 at 24 h", "setting": "[6]", "result": "> 400", "unit": "µM"}]}, {"smiles": "CCOC(=O)N1CCC(=NNC(=O)c2ccc(C(F)(F)F)cc2)CC1", "values": [{"measurement": "pIC50", "setting": "[1]", "result": 4.31}, {"measurement": "pIC50", "setting": "[2]", "result": 4.47}, {"measurement": "pIC50", "setting": "[3]", "result": 4.63}, {"measurement": "A0.5", "setting": "[4]", "result": 51.4, "unit": "µM"}, {"measurement": "pIC50", "setting": "Acetylcholinesterase", "result": 3.87}, {"measurement": "pIC50", "setting": "Cholinesterase", "result": 4.04}, {"measurement": "IC50 at 24 h", "setting": "[6]", "result": "> 400", "unit": "µM"}]}, {"smiles": "O=C(NN=C1CC(c2ccccc2)NC(c2ccccc2)C1)c1ccc(C(F)(F)F)cc1", "note": "(configuration not stated)", "values": [{"measurement": "pIC50", "setting": "[1]", "result": 4.26}, {"measurement": "pIC50", "setting": "[2]", "result": 4.19}, {"measurement": "pIC50", "setting": "[3]", "result": 3.82}, {"measurement": "A0.5", "setting": "[4]", "result": 92.1, "unit": "µM"}, {"measurement": "pIC50", "setting": "Acetylcholinesterase", "result": 4.07}, {"measurement": "pIC50", "setting": "Cholinesterase", "result": 4.00}, {"measurement": "pIC50", "setting": "[5]", "result": "< 3.40"}, {"measurement": "IC50 at 24 h", "setting": "[6]", "result": "> 400", "unit": "µM"}]}, {"smiles": "O=C(NN=C1CC(c2ccccc2)NC(c2ccccc2)C1)c1ccc(C(F)(F)F)cc1F", "note": "(configuration not stated)", "values": [{"measurement": "pIC50", "setting": "[1]", "result": 4.39}, {"measurement": "pIC50", "setting": "[2]", "result": 4.15}, {"measurement": "pIC50", "setting": "[3]", "result": 4.20}, {"measurement": "A0.5", "setting": "[4]", "result": 85.2, "unit": "µM"}, {"measurement": "pIC50", "setting": "Acetylcholinesterase", "result": 4.05}, {"measurement": "pIC50", "setting": "Cholinesterase", "result": 3.93}, {"measurement": "pIC50", "setting": "[5]", "result": "< 3.40"}, {"measurement": "IC50 at 24 h", "setting": "[6]", "result": "> 400", "unit": "µM"}]}, {"smiles": "Cc1ccc(C(=O)NN=C2CC(c3ccccc3)NC(c3ccccc3)C2)cc1", "note": "(configuration not stated)", "values": [{"measurement": "pIC50", "setting": "[1]", "result": 4.16}, {"measurement": "pIC50", "setting": "[2]", "result": 4.27}, {"measurement": "pIC50", "setting": "[3]", "result": 4.19}, {"measurement": "A0.5", "setting": "[4]", "result": 50.6, "unit": "µM"}, {"measurement": "pIC50", "setting": "Acetylcholinesterase", "result": 4.13}, {"measurement": "pIC50", "setting": "Cholinesterase", "result": 4.30}, {"measurement": "pIC50", "setting": "[5]", "result": "< 3.40"}, {"measurement": "IC50 at 24 h", "setting": "[6]", "result": "> 400", "unit": "µM"}]}, {"smiles": "COc1ccc(C(=O)NN=C2CC(c3ccccc3)NC(c3ccccc3)C2)cc1", "note": "(configuration not stated)", "values": [{"measurement": "pIC50", "setting": "[1]", "result": 4.46}, {"measurement": "pIC50", "setting": "[2]", "result": 4.12}, {"measurement": "pIC50", "setting": "[3]", "result": 4.55}, {"measurement": "A0.5", "setting": "[4]", "result": 77.7, "unit": "µM"}, {"measurement": "pIC50", "setting": "Acetylcholinesterase", "result": 4.04}, {"measurement": "pIC50", "setting": "Cholinesterase", "result": 3.96}, {"measurement": "pIC50", "setting": "[5]", "result": "< 3.40"}, {"measurement": "IC50 at 24 h", "setting": "[6]", "result": "> 400", "unit": "µM"}]}]}
